# Shown are actives, neighbours in structure and some others; about 2.1% of the full set was active somewhere.
# Runt-CBFb FRET: blocks binding of human RUNX1 Runt domain to CBFb; inhibition, % at 20 µM; hit rate 0.46% among 220,000; Q01196+Q13951; AID 1496; Cerulean-Runt/Venus-CBFb FRET ratio 530/480, 1 h;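 active = inhibition over about 50% at 20 µM in the single-dose screen, limit read from the data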
#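 Assay system: Cerulean-Runt domain fusion protein, energy donor; Signal: fluorescence energy transfer, 422 nm excitation, 530/480 nm emission; Timing: 1 h compound exposure, room temperature; Control set: unlabeled CBFb; Medium: Tris buffer pH 7.5 with salts and BSA; Compound: single test concentration of 20 µM, 1% DMSO final; Probe or stimulus: Venus-CBFb 100 nM.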
# DSG3 Ab inh: human desmoglein-3 autoantibody binding inhibition | DSG3-coupled beads, scFv-anti-DSG3-GFP binding, flow cytometry; active compounds read low | binding (percent of control), % at 10 µM | hit rate 0.48% among 310,000 | P32926 | AID 588358;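 active = binding more than 3 SD below its plate's average and above zero; inconclusive = below that plate limit but binding exactly zero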;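 also: hits lower antibody fragment binding to DSG3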
# Hck-Nef inh: blocks Nef-activated human Hck kinase; hit rate 0.68% among 220,000; inhibition, % at 20 µM; P08631; Recombinant Hck-YEEI plus Nef, Z-Lyte FRET kinase assay;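 active = Hck-Nef kinase inhibition above about 50%, limit read from the data; inactive = inhibition below that limit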
# Target sequence (P08631 whole entry, looked up): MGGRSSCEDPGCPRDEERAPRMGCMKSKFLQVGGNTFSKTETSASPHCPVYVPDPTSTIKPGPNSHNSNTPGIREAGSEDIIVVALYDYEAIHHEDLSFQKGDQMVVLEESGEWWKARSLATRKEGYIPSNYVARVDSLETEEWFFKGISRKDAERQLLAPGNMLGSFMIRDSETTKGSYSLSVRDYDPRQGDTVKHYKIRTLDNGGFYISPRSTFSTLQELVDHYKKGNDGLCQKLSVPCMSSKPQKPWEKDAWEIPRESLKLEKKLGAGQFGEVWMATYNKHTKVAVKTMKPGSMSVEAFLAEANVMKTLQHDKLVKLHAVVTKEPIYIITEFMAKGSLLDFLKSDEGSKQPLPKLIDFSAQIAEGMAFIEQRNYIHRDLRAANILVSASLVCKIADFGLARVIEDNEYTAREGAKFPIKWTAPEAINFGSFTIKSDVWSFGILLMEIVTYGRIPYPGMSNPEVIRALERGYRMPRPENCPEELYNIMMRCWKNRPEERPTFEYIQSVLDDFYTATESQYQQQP
# RanGTP-Imp inh: inhibitors of RanGTP-importin-beta interaction, primary screen, biochemical, FRET, CFP-Ran, YFP-importin-beta, homogeneous | hit rate 1.1% among 300,000 | inhibition, % (test concentration not listed) | cell-free CFP-Ran/YFP-importin-beta FRET ratio;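 active = more than half of the replicate wells show a fall in the fluorescence ratio signal beyond about 16%, limit read from the data, passing the limit was not always enough; inconclusive = exactly half of the replicate wells pass the set limit; inactive = fewer than half of replicates pass the limit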
# Runt-SMMHC FRET: Runt domain-CBFb-SMMHC interaction inhibition; Cerulean-Runt/Venus-CBFb-SMMHC FRET ratio 530/480, 1 h; hit rate 0.74% among 220,000; inhibition, % at 20 µM; Q01196+Q13951;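 active = mean inhibition across duplicate retests at 20 µM reaching about 50%, limit read from the data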;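 also: inhibitors lower the FRET ratio by blocking Runt binding to CBFb-SMMHC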
# pCIP destab: p/CIP protein destabilization; Q05BA5; F442A p/CIP-EGFP cells, EGFP fluorescence, 16 h; decrease of EGFP signal, % at 10 µM; hit rate 0.01% among 290,000; AID 1984;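 active = EGFP signal decrease of at least 30% at 10 µM or well 3 SD below plate mean, unless failing retest; inactive = the rest, including hits failing retest or dose response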
# Hck Nef conf: Hck-Nef kinase inhibition, confirmation; shares compounds with Hck-Nef inh; Recombinant Hck-YEEI:Nef, Z-Lyte FRET kinase assay; calls only at 10 µM; hit rate 28% among 1,300; AID 463188;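 active = average inhibition of at least 50%, with Z-scores no higher than 3 in both the phospho-tyrosine peptide and fluorescence counterscreens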
# Hits are given with their value; . = inactive; ? = inconclusive; / = no result shown; + = active, no number.
SMILES,Runt-CBFb FRET,DSG3 Ab inh,Hck-Nef inh,RanGTP-Imp inh,Runt-SMMHC FRET,pCIP destab,Hck Nef conf
Nc1c(C(=O)NC2CCCC2)c2nc3ccccc3nc2n1N,.,.,.,39.0,.,.,/
CC(C)[C@H](CO)Nc1nc(Nc2ccc(Cl)c(C(=O)O)c2)c2ncn(C(C)C)c2n1,.,.,65,.,.,.,+
COc1cccc(C2c3c(oc4ccccc4c3=O)C(=O)N2Cc2ccco2)c1 (configuration not stated),/,67,/,.,/,/,/
O=C(Nc1ccc2nc(-c3ccco3)c(-c3ccco3)nc2c1)N1CCN(c2ccccn2)CC1,.,.,57,33,.,.,.
CSc1ccc(Cl)c(C(=O)Nc2cc(S(=O)(=O)N3CCOCC3)ccc2N2CCOCC2)c1,/,.,/,/,/,/,/
CCOC(=O)c1ccc2ncc(C(=O)OCC)c(NCc3ccco3)c2c1,.,47,.,.,.,.,/
Cc1nc2nc(-c3ccccc3)cn2nc1C,.,.,.,111,60,.,/
COc1ccc(C(=O)Nc2ccccc2C(=O)NC(Cc2ccc(O)cc2)C(=O)NNC(=O)c2ccccc2Cl)cc1 (configuration not stated),.,.,66,.,.,.,.
COc1ccc(C2=Nn3c(nnc3-c3ccccc3F)SC2)cc1OC1CCOC1 (configuration not stated),/,82,/,/,/,/,/
CC(NS(=O)(=O)c1ccc(Br)s1)c1ccccc1 (configuration not stated),/,.,/,.,/,.,/
COc1ccc(-c2nc(N)ncc2-c2ccccc2)c(O)c1,/,.,/,.,/,.,/
CC(=O)Nc1nc(C)c(-c2csc(Nc3cccc([N+](=O)[O-])c3)n2)s1,.,.,51,?,.,.,.
COc1ccc(CCNc2ccc(C(CC(N)=O)NC(=O)Cc3ccc(Br)cc3)cc2[N+](=O)[O-])cc1 (configuration not stated),.,.,57,.,.,.,.
CCCCn1c(N)c(N(CC)C(=O)c2c(C)noc2C)c(=O)[nH]c1=O,/,.,/,/,/,/,/
S=c1[nH]nc(-c2ccco2)n1/N=C/c1c(Cl)cccc1Cl,.,.,61,?,.,.,.
COc1ccc(C(=O)N/C(=C\c2ccc3c(c2)OCO3)C(=O)Nc2ccc(C(=O)O)cc2)cc1,.,.,54,.,.,.,.
O=c1cc(CCl)nc2sc3ccccc3n12,.,/,61,.,.,.,.
COCCCn1c(=NC(=O)c2ccccc2)c(C#N)cc2c(=O)n3cccc(C)c3nc21,.,.,82,49,88,.,.
CN(C)c1ncc(S(=O)(=O)c2ccccc2)c(N)n1,.,.,.,.,.,.,/
CCc1cc(=S)n2c([nH]c3ccccc32)c1C#N,.,.,71,.,.,.,.
CCOc1ccc(CCNC(=O)CSCC(=O)Nc2cccc(C)c2)cc1OCC,/,.,/,.,/,/,/
COc1ccc(CNC(=O)CCNS(=O)(=O)c2cccc3nsnc23)cc1,.,.,154,.,.,.,.
COc1ccccc1/C=C/C=N/NC(=O)c1cc(-c2ccco2)[nH]n1,.,.,59,.,.,.,.
O=C(CCNC(=O)C1CCN(S(=O)(=O)c2ccc(F)cc2)CC1)NC1CC1,/,.,/,.,/,.,/
CCSc1nc2c(cnn2-c2ccccc2)c(=O)n1N,.,.,59,.,.,.,+
SMILES,Runt-CBFb FRET,DSG3 Ab inh,Hck-Nef inh,RanGTP-Imp inh,Runt-SMMHC FRET,pCIP destab,Hck Nef conf
c1ccc(-c2cn3nc(-c4ccccc4)cnc3n2)cc1,.,.,.,/,.,.,/
Cc1ccccc1N1CCN(C2CCCN(C(=O)CCn3cnnn3)C2)CC1 (configuration not stated),/,.,/,.,/,.,/
CCCCn1nc(C(=O)NCC2COc3ccccc3O2)c2ccccc2c1=O (configuration not stated),/,.,/,/,/,/,/
O=c1cc(-c2cccs2)oc2ccc(Cl)cc12,.,.,.,.,.,.,/
C/C(=N\NC(=O)c1cccc2ccccc12)c1ccccn1,/,.,/,.,/,.,/
CN1/C(=C\C(=O)c2cccnc2)C(C)(C)c2ccccc21,.,.,.,.,.,.,/
CN(CCO)S(=O)(=O)c1ccc2c(c1)C(=NN)c1cc(S(=O)(=O)N(C)CCO)ccc1-2,/,.,/,.,/,.,/
COCCNC(=O)/C(C#N)=C/c1c(N2CCN(c3ccccc3)CC2)nc2c(C)cccn2c1=O,/,.,/,29,/,.,/
COCCCNC(=O)c1ccc2c(c1)nc(C)n2-c1cccc(C)c1,/,.,/,.,/,.,/
CC(=O)c1cccc(NC(=S)NC(=O)c2ccccc2)c1,.,.,.,.,.,.,/
CCOc1ccc(-c2ccc(C=O)o2)c([N+](=O)[O-])c1,.,.,100,.,.,.,.
CCNC(=O)/C(C#N)=C/c1c(N2CCN(c3ccc(OC)cc3)CC2)nc2c(C)cccn2c1=O,/,.,/,.,/,.,/
CCOC(=O)c1oc2nc(CC(C)C)c3c(c2c1N)CCCC3,.,.,.,.,.,.,/
Cc1ccc(-c2nc3c(c(=O)[nH]c(=O)n3Cc3ccccc3)n2C)s1,.,/,58,?,.,.,.
NC(=O)CC(NC(=O)Cc1cccc2ccccc12)c1ccc(NCCOc2ccccc2)c([N+](=O)[O-])c1 (configuration not stated),.,/,53,.,.,.,.
COC(OC)c1ccnc(-c2ccc(OC(=O)c3ccccc3)cc2)n1,.,.,58,?,.,.,.
Cc1nnc(NC(=O)CSc2cn(Cc3ccccc3)c3ccccc23)s1,.,-20,.,.,.,.,/
CC(=O)N1c2ccc(S(=O)(=O)NCCC(=O)Nc3ccc(C)c(Cl)c3)cc2CC1C (configuration not stated),/,.,/,.,/,.,/
Cc1ccc(-n2nc(-c3ccco3)cc2C(=O)O)c(C)c1,.,60,55,.,.,.,.
CCCCn1c(NC(=O)c2ccccc2)c(C#N)c2nc3ccccc3nc21,.,.,.,/,.,.,/
COc1cc(-c2nc(-c3ccc(NC(=O)c4ccc5c(c4)OCO5)cc3)no2)cc(OC)c1OC,.,/,84,.,.,.,+
CC(C)n1cnc2c(Nc3ccc(C(=O)O)cc3)nc(Cl)nc21,.,.,53,.,.,.,.
Cc1ncc(CC(=O)n2cc(C(=O)c3cc(F)ccc3O)cn2)s1,.,.,.,?,.,.,/
Cc1ccc2nc(-c3ccc(Br)cc3)cc(C(=O)NCC3CCCO3)c2c1 (configuration not stated),/,.,/,/,/,/,/
N=c1c(C(=O)NCCc2ccccc2)cc2c(=O)n3ccccc3nc2n1CC1CCCO1 (configuration not stated),/,.,/,179,/,.,/
